A selection: hits, their analogues and other compounds. The true share with any hit is near 1.9%.
SR-BI DiI-HDL act = activators of SR-BI mediated HDL lipid uptake. AID 504775. CHO ldlA[mSR-BI] cells, DiI-HDL uptake fluorescence, 3 h; 100 = double the neutral-control signal. hit rate 0.096% among 320,000. activation, % at 12.5 µM;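 active = mean replicate activation of at least 60% and every replicate at or above 60%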;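 also: 0% = median plate neutral-control signal and 100% = twice that signal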
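Test system: SR-BI-overexpressing, LDLR-lacking CHO cells. Measured by: DiI fluorescence, bottom read. Medium: Ham's F12 with 0.5% BSA, HEPES 25 mM, pH 7.4. Timing: 3 h uptake period with compound, 37 °C.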
SR-BI DiI inh = mouse SR-BI HDL lipid transfer inhibition | Q61009 | ldlA[mSR-BI] CHO cells, DiI-HDL uptake fluorescence, 3 h | inhibition, % at 12.5 µM | hit rate 0.96% among 320,000 | AID 488896;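 active = mean replicate inhibition of at least 70% and a set share of replicates each scoring 70 or more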;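 also: 0% = median of neutral control wells and 100% = median of positive control wells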
Target sequence (Q61009 whole entry, looked up): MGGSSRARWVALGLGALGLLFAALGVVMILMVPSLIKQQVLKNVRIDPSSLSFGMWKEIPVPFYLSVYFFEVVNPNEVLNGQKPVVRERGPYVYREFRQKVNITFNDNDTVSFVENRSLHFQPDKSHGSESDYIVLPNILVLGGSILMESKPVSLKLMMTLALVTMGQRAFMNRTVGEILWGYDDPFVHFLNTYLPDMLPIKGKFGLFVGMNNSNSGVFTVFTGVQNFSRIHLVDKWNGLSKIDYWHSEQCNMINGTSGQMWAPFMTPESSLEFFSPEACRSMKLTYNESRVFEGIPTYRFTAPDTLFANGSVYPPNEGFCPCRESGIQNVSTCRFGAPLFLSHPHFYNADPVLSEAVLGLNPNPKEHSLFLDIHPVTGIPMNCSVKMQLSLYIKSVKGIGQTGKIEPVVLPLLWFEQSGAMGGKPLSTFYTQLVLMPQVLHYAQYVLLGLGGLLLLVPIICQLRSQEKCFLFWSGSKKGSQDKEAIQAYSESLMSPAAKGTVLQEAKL
UBC13 inh = blocks human UBC13 polyubiquitin chain formation; TR-FRET; inhibition, % at 20 µM; hit rate 0.47% among 330,000; AID 485273; in the data active = inhibition above about 45%, passing the limit was not always enough
Neddyl block = blocks human cullin neddylation; TR-FRET cullin neddylation, biochemical; inhibition, % at 25 µM; hit rate 0.58% among 360,000; AID 651699; in the data active = inhibition above about 36%
* marks the source's active call; other numbers are inactive results; i = inactive; . = no result shown.

SMILES | SR-BI DiI-HDL act | SR-BI DiI inh | UBC13 inh | Neddyl block
O=C(NNC(=O)C1CCN(S(=O)(=O)c2c(Cl)cccc2Cl)CC1)c1ccccc1O | -103 | 103* | 15 | 29
CC(=O)c1ccc(NC(=O)CN2C(=O)/C(=C/C=C/c3ccccc3)SC2=S)cc1 | -72 | 72* | -21 | -2
Cc1ccc(OCCNC(=O)[C@H]2O[C@@H](n3cnc4c(N)ncnc43)[C@H](O)[C@@H]2O)cc1C | . | . | . | 6
CC(CN(C)Cc1ccccc1)OC(=O)c1cccc(F)c1 (stereo not given) | 69* | -69 | -4 | -2
COc1ccc(-c2cc(C(F)(F)F)n3nc(C(=O)Nc4c(C)n(C)n(-c5ccccc5)c4=O)cc3n2)cc1 | -80 | 80* | . | 14
COc1ccc([N+](=O)[O-])cc1NC(=O)c1cn(-c2ccc(Cl)cc2)c(=O)c2ccccc12 | -74 | 74* | -3 | 14
O=C(Nc1ccc(N2CCOCC2)cc1)c1cc2c(s1)CCCCC2 | -88 | 88* | -14 | -7
CC(=O)c1cccc(Nc2nc(-c3ccccc3)cs2)c1 | -75 | 75* | 16 | 3
COC(=O)c1cc(NC(=O)c2cc(-c3ccccc3Cl)oc2C(F)(F)F)ccc1N1CCOCC1 | -84 | 84* | 3 | 23
C[C@@H]1CN([C@@H](C)CO)C(=O)c2cc(Br)cnc2O[C@@H]1CN(C)Cc1ccc(Oc2ccccc2)cc1 | . | . | . | 6
CCOC(=O)c1nn(-c2ccccc2C)c(=O)cc1OCC(=O)N1CCN(c2ccccc2)CC1 | 1 | -1 | -10 | 4
NC(=O)Cn1c(=O)n(CCCC(=O)NC2CCN(Cc3ccccc3)CC2)c(=O)c2ccccc21 | 8 | -8 | 33 | -4
O=C1NC[C@@H](CCCCN2C[C@H](Cc3ccc(O)cc3)N(CC3CCCCC3)C(=O)C2=O)N(Cc2ccccc2)C1=O | . | . | . | 4
Cc1noc(/C=C/c2ccco2)c1S(=O)(=O)N1CCC(C(=O)NC(C)c2ccccc2)CC1 (stereo not given) | -81 | 81* | -27 | 6
Cc1cc(=O)c2c([nH]1)c(C)cc1[nH]c(C)c(C)c12 | 21 | -21 | -2 | 43*
Nc1ccccc1C(=O)NNC1=C(C(=O)C(F)(F)F)CCC1 | -98 | 98* | -2 | 13
COc1ccc(CCNC(=O)C2(C)CCC(=O)N2Cc2ccc3c(c2)OCO3)cc1OC (stereo not given) | 13 | -13 | -7 | -5
O=c1[nH]c2cc3c(cc2cc1CN(Cc1cccnc1)C(=S)NCc1ccco1)OCO3 | 7 | -7 | 0 | 14
Cc1cc(C(F)F)n2ncc(C(=O)N3CCc4ccccc4C3)c2n1 | -25 | 25 | 1 | 13
COc1cc2c(cc1NC(=O)Nc1ccccc1)oc1ccccc12 | -89 | 89* | -1 | .
Cc1ccc2sc(C)cc(=O)c2c1 | 13 | -13 | . | 14
O=C1Nc2ccc(Br)cc2/C1=N\N=C\C1=C(N2CCOCC2)C(=C/c2ccccc2)/CC1 | -100 | 100* | . | -28
CCc1nnc(NC(=O)c2nc(S(=O)(=O)Cc3ccc(C)cc3)ncc2Cl)s1 | 64* | -64 | 25 | 6
COc1ccc(/C=N/NC(=O)c2ccc(N(C)S(=O)(=O)c3ccccc3)cc2)cc1 | -68 | 68 | 5 | 21
CCN(CC)S(=O)(=O)c1cccc(C(=O)Nc2cc3oc4ccccc4c3cc2OC)c1 | -45 | 45 | 1 | 31
SMILES | SR-BI DiI-HDL act | SR-BI DiI inh | UBC13 inh | Neddyl block
Fc1ccc(CCN2CCN=C2Nc2ccccc2)cc1 | 68* | -68 | 14 | -25
COc1cc(OC)cc(-c2c(-c3cccs3)c3cc(-c4ccc(OC)c(OC)c4)ccc3n2C)c1 | -79 | 79* | 40 | -14
C/C=N\NC(=O)CNC(=O)CNC(=O)c1ccccc1 | 11 | -11 | 8 | -3
O=C(Nc1ccc(-c2csc(Nc3ccc(Cl)cc3)n2)cc1)c1ccccc1 | -93 | 93* | -12 | 11
Cc1cc(N2CCN(Cc3ccccc3)CC2)n2nc(C)c(-c3ccccc3)c2n1 | -21 | 21 | 11 | -15
CCCN(CC(=O)Nc1ccccc1OC)C(=O)c1nc2nc(C)ccn2n1 | 8 | -8 | 7 | 2
C[C@@H]1COc2cc(N3CC[C@H](O)C3)ccc2S(=O)(=O)N1 | . | . | . | 6
CCOc1ccc(C(=O)NCC2CCN(CC3CCCCC3)CC2)cc1 | 4 | -4 | 5 | 0
O=C(NC1CCC(=O)N(CCOc2ccccc2)CC1)OCc1ccccc1 (stereo not given) | -2 | 2 | -1 | 4
OCCCNc1cc(-c2ccnc(Nc3cccc(Cl)c3)n2)ccn1 | -82 | 82* | 44 | .
CC1=C(C)CC(C(=O)NC2CCN(C(C)C)CC2)C(C(=O)O)C1 (stereo not given) | . | -46 | -2 | 3
Cc1nn(-c2ccccc2)c(N2CCCC2)c1/C=N/Nc1ccc(S(=O)(=O)Nc2ccccc2)cc1[N+](=O)[O-] | -125 | 125* | -53 | -20
COc1ccccc1/C=N/NC(=O)c1ccc(N(C)S(=O)(=O)c2ccccc2)cc1 | -84 | 84* | -5 | 7
O=C(Cc1cccc(NC(=O)C2CCCN(C(=O)C3CCCCC3)C2)c1)Nc1ccc(C(=O)N2CCCCC2)cc1 (stereo not given) | -33 | 33 | . | 2
COc1ccc2oc(C(=O)OCC(=O)N3CC(C)CC(C)C3)c(C)c2c1 (stereo not given) | 2 | -2 | 6 | 60*
CCN1C[C@@H]2[C@@H]3C(=O)N(C)C(=O)[C@@H]3[C@](Cc3ccccc3)(C(=O)OC)N2C1=NCc1ccccc1 | 38 | -38 | . | -11
O=S(=O)(Nc1ccc(-c2cn3cccnc3n2)cc1)c1ccccc1 | -3 | 3 | 9 | .
Cc1cccc(CSCC(=O)N2CCN(S(=O)(=O)c3ccccc3C#N)CC2)c1 | . | . | . | 1
COc1ccc(C(=O)NCC(=O)N/N=C/C=C/c2ccccc2)cc1OC | -83 | 83* | -14 | -29
Nc1ncn(C(=S)Nc2ccccc2)n1 | 7 | -7 | . | 3
O=C(NNC(=S)NC(=O)c1ccccc1[N+](=O)[O-])c1ccccc1O | -84 | 84* | 19 | -17
NC(=O)c1ccsc1NC(=O)Cc1ccc([N+](=O)[O-])cc1 | -15 | 15 | 36 | -24
CCOC(=O)CSC1=NC(=O)/C(=C/c2ccc(OC)cc2)S1 | 42 | -42 | 21 | 15
Cc1nn2c(-c3cccc(NC(=O)CSc4nc5ccccc5o4)c3)nnc2c2ccccc12 | -76 | 76* | 0 | -64
COc1ccc(C(=O)Nc2ccc(C(=O)NCCc3ccc(OC)c(OC)c3)cc2)cc1 | -79 | 79* | 11 | -2
SMILES | SR-BI DiI-HDL act | SR-BI DiI inh | UBC13 inh | Neddyl block
CCOC(=O)CSc1ccc(-c2nc3ccccc3[nH]2)cn1 | 18 | -18 | -14 | 17
CC1CC(C)CN(C(=O)c2ccc3c(c2)N(Cc2ccccc2)CCS3)C1 (stereo not given) | -42 | 42 | 25 | 16
Cc1ccc(NS(=O)(=O)c2cc([N+](=O)[O-])ccc2NNC(=S)Nc2cc(C)ccc2C)c(C)c1 | -79 | 79* | -52 | -31
Oc1ccccc1-c1nc(NC2CCCC2)c2ccccc2n1 | -82 | 82* | 5 | i
O=C(NC(=S)NNC(=O)c1ccccc1O)c1ccc([N+](=O)[O-])cc1 | -106 | 106* | -3 | -26
CCOc1cc(/C=N/N=C(N)N)ccc1OCc1ccc(Cl)cc1 | 14 | -14 | . | 1
Cc1ccc(CSc2nnc(-c3cccc4ccccc34)o2)cc1 | 21 | -21 | 8 | 34*

Source: PubChem (several laboratories)
